Assay results published in ChEMBL document CHEMBL3045864, “Fungistatic activity of bicyclo[4.3.0]-γ-lactones” (J Agric Food Chem, 2011).
Converted amounts (≈) assume the structure as drawn.

Legend:
Type in all cases: functional, organism-based
[1] = system: Penicillium citrinum; experiment: Fungistatic activity against Penicillium citrinum AM 354 assessed as effect on diameter of fungal growth zone
In short: (§1)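 Agar dilution growth-zone assay. Lactones in DMSO were mixed into sterilized potato dextrose agar (0.01 mL DMSO per 1 mL agar) at final concentrations of 50–300 μg/mL. A fungal mycelium plug was placed on the agar and grown at 27 °C and 60–80% relative humidity. Growth-zone diameters were measured once DMSO-only control colonies reached 5.5–6.0 cm. Inhibition = (1 − Da/Db) × 100%. IC50 was taken from four concentrations, each run in triplicate. DDAC served as reference.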

[2] = system: Fusarium tricinctum; experiment: Fungistatic activity against Fusarium tricinctum AM 16 assessed as effect on diameter of fungal growth zone; in short: as §1
[3] = system: Fusarium oxysporum; experiment: Fungistatic activity against Fusarium oxysporum AM 13 assessed as effect on diameter of fungal growth zone; in short: as §1
[4] = system: Fusarium culmorum; experiment: Fungistatic activity against Fusarium culmorum AM 282 assessed as effect on diameter of fungal growth zone; in short: as §1
[5] = system: Aspergillus ochraceus; experiment: Fungistatic activity against Aspergillus ochraceus AM 456 assessed as effect on diameter of fungal growth zone; in short: as §1
[6] = Fusarium oxysporum, AM 13, read-out: IC50
[7] = Fusarium culmorum, AM 282, read-out: IC50

| Compound | IC50 [1] [µg/mL] | IC50 [2] [µg/mL] | IC50 [3, 6] [µg/mL] | IC50 [4, 7] [µg/mL] | IC50 [5] [µg/mL] | IC50 [3] [µg/mL] | IC50 [4] [µg/mL] |
| --- | --- | --- | --- | --- | --- | --- | --- |
| CC1(C)OC(=O)[C@H]2C[C@H]3O[C@H]3C[C@H]21 (racemic) | > 350 | 180 (≈ 991 µM) | 95.3 (≈ 523 µM) | 142 (≈ 777 µM) | 142 (≈ 780 µM) | – | – |
| O=C1OCC2CCC(O)CC12 (racemic) | > 350 | 161 (≈ 1030 µM) | 127 (≈ 811 µM) | 121 (≈ 773 µM) | 212 (≈ 1360 µM) | – | – |
| CCCCCCCCCC[N+](C)(C)CCCCCCCCCC.[Cl-] [DIDECYLDIMETHYLAMMONIUM CHLORIDE] | 41.6 | 27.9 | 24.2 | 24.5 | 51.3 | – | – |
| O=C1OC[C@@H]2C[C@@H](Br)[C@H](O)C[C@H]12 (racemic) | 292 (≈ 1240 µM) | 211 (≈ 898 µM) | 141 (≈ 600 µM) | 172 (≈ 733 µM) | 141 (≈ 599 µM) | – | – |
| O=C1OC[C@H]2C[C@H]3O[C@H]3C[C@@H]12 (racemic) | 312 (≈ 2030 µM) | 156 (≈ 1020 µM) | 72.2 (≈ 468 µM) | 90.4 (≈ 586 µM) | 141 (≈ 915 µM) | – | – |
| CC1(C)OC(=O)[C@H]2C[C@@H](O)[C@H](Br)C[C@H]21 (racemic) | 212 (≈ 806 µM) | 162 (≈ 617 µM) | 170 (≈ 648 µM) | 166 (≈ 632 µM) | 220 (≈ 838 µM) | – | – |
| O=C1OC[C@@H]2CCCC[C@H]12 | – | – | 261 (≈ 1860 µM) | 169 (≈ 1210 µM) | – | – | – |
| O=C1OC[C@H]2CC=CC[C@@H]12 (racemic) | > 350 | 221 (≈ 1600 µM) | 282 (≈ 2040 µM) | 184 (≈ 1330 µM) | 171 (≈ 1240 µM) | – | – |
| O=C1OC(=O)[C@@H]2CC=CC[C@H]12 | > 350 | 289 (≈ 1900 µM) | 220 (≈ 1450 µM) | 310 (≈ 2040 µM) | 287 (≈ 1880 µM) | – | – |
| O=C1OC[C@H]2CCCC[C@@H]12 (racemic) | > 350 | 222 (≈ 1580 µM) | 314 (≈ 2240 µM) | 147 (≈ 1050 µM) | 187 (≈ 1330 µM) | – | – |
| CC1(C)OC(=O)[C@@H]2CCCC[C@@H]21 (racemic) | 292 (≈ 1730 µM) | 213 (≈ 1260 µM) | – | – | 160 (≈ 949 µM) | 179.1 (≈ 1060 µM) | 134.5 (≈ 799 µM) |
| O=C1OC(=O)C2CCCCC12 (racemic) | > 350 | 303 (≈ 1960 µM) | 240 (≈ 1560 µM) | 292 (≈ 1890 µM) | 342 (≈ 2220 µM) | – | – |
| O=C1OC[C@H]2C[C@@H](Br)[C@H](Br)C[C@@H]12 (racemic) | 306 (≈ 1030 µM) | 110 (≈ 371 µM) | 30.1 (≈ 101 µM) | 81.5 (≈ 274 µM) | 219 (≈ 735 µM) | – | – |
| CC1(C)OC(=O)[C@H]2CC=CC[C@H]21 (racemic) | 274 (≈ 1650 µM) | 205 (≈ 1230 µM) | 188 (≈ 1130 µM) | 183 (≈ 1100 µM) | 159 (≈ 958 µM) | – | – |
| CC1(C)OC(=O)[C@H]2C[C@@H](Br)[C@H](Br)C[C@H]21 (racemic) | 255 (≈ 782 µM) | 191 (≈ 586 µM) | 80.2 (≈ 246 µM) | 155 (≈ 474 µM) | 121 (≈ 371 µM) | – | – |
| CC1(C)OC(=O)[C@@H]2CCCC[C@@H]21 | – | – | 162 (≈ 965 µM) | 121 (≈ 717 µM) | – | – | – |
| O=C1OC[C@@H]2C[C@@H]3O[C@@H]3C[C@H]12 | – | – | 51.9 (≈ 337 µM) | 59.7 (≈ 387 µM) | – | – | – |
| O=C1OC[C@H]2CCC[C@H](Br)[C@@H]12 (racemic) | 282 (≈ 1290 µM) | 173 (≈ 791 µM) | 184 (≈ 840 µM) | 133 (≈ 608 µM) | 244 (≈ 1120 µM) | – | – |
| O=C1OC[C@@H]2C[C@@H](Br)[C@H](Br)C[C@H]12 | – | – | 47.5 (≈ 159 µM) | 90.5 (≈ 304 µM) | – | – | – |
| O=C1OC[C@@H]2CC=CC[C@H]12 | – | – | 222 (≈ 1610 µM) | 171 (≈ 1240 µM) | – | – | – |
